Assays:
[1] = test system: TLX-5; test: In vivo antitumor activity against the TLX5 lymphoma cell line in mouse species CBA/CA after intraperitoneal administration (inoculum cells-2x10E5,sc) at the dose of 20 mg/kg; assay type: functional
How it was run: (§1)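 CBA/CA mice were inoculated with 2 × 10^5 TLX5 lymphoma cells. Drug given intraperitoneally in 10% Me2SO in arachis oil, 5 mice per dose, and the experiment lasted 60 days. Survivors at 60 days were recorded. T/C % = mean death day of treated animals / mean death day of control animals.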

[2] = test system: TLX-5; test: In vivo antitumor activity against the TLX5 lymphoma cell line in mouse species CBA/CA after intraperitoneal administration (inoculum cells-2x10E5,sc) at the dose of 160 mg/kg on 5th day; assay type: functional
[3] = test system: TLX-5; test: In vivo antitumor activity against the TLX5 lymphoma cell line in mouse species CBA/CA after intraperitoneal administration (inoculum cells-2x10E5,sc) at the dose of 20 mg/kg on 5th day; assay type: functional
[4] = test system: TLX-5; test: In vivo antitumor activity against the TLX5 lymphoma cell line in mouse species CBA/CA after intraperitoneal administration (inoculum cells-2x10E5,sc) at the dose of 10 mg/kg; assay type: functional
[5] = test system: L1210; test: In vivo antitumor activity against the L1210 leukemia cell line in mouse species B6D2F1 after intraperitoneal administration (inoculum cells-10E5,ip) at the dose of 50 mg/kg; assay type: functional
[6] = test system: L1210; test: In vivo antitumor activity against the L1210 leukemia cell line in mouse species B6D2F1 after intraperitoneal administration (inoculum cells-10E5,ip) at the dose of 100 mg/kg on 7th day; assay type: functional
[7] = test system: TLX-5; test: In vivo antitumor activity against the TLX5 lymphoma cell line in mouse species CBA/CA after intraperitoneal administration (inoculum cells-2x10E5,sc) at the dose of 80 mg/kg on 5th day; assay type: functional
[8] = test system: TLX-5; test: (§2) In vivo antitumor activity against the TLX5 lymphoma cell line in mouse species CBA/CA after intraperitoneal administration (inoculum cells-2x10E5,sc) at the dose of 40 mg/kg on 5th day; assay type: functional
[9] = test system: L1210; test: In vivo antitumor activity against the L1210 leukemia cell line in mouse species B6D2F1 after intraperitoneal administration (inoculum cells-10E5,ip) at the dose of 200 mg/kg; assay type: functional
[10] = test system: TLX-5; test: In vivo antitumor activity against the TLX5 lymphoma cell line in mouse species CBA/CA after intraperitoneal administration (inoculum cells-2x10E5,sc) at the dose of 160 mg/kg; assay type: functional; how it was run: as §1
[11] = test system: TLX-5; test: In vivo antitumor activity against the TLX5 lymphoma cell line in mouse species CBA/CA after intraperitoneal administration (inoculum cells-2x10E5,sc) at the dose of 10 mg/kg on 5th day; assay type: functional
[12] = test system: TLX-5; test: (§3) In vivo antitumor activity against the TLX5 lymphoma cell line in mouse species CBA/CA after intraperitoneal administration (inoculum cells-2x10E5,sc) at the dose of 40 mg/kg; assay type: functional; how it was run: as §1
[13] = test system: L1210; test: In vivo antitumor activity against the L1210 leukemia cell line in mouse species B6D2F1 after intraperitoneal administration (inoculum cells-10E5,ip) at the dose of 100 mg/kg; assay type: functional
[14] = test system: L1210; test: In vivo antitumor activity against the L1210 leukemia cell line in mouse species B6D2F1 after intraperitoneal administration (inoculum cells-10E5,ip) at the dose of 200 mg/kg on 7th day; assay type: functional
[15] = test system: L1210; test: In vivo antitumor activity against the L1210 leukemia cell line in mouse species B6D2F1 after intraperitoneal administration (inoculum cells-10E5,ip) at the dose of 50 mg/kg on 7th day; assay type: functional
[16] = test system: TLX-5; test: In vivo antitumor activity against the TLX5 lymphoma cell line in mouse species CBA/CA after intraperitoneal administration (inoculum cells-2x10E5,sc) at the dose of 80 mg/kg; assay type: functional; how it was run: as §1
[17] = test system: TLX-5; test: In vivo antitumor activity against the TLX5 lymphoma cell line in mouse species CBA/CA after intraperitoneal administration (inoculum cells-2x10E5,sc) at the dose of 160 mg/kg
[18] = test system: TLX-5; test: In vivo antitumor activity against the TLX5 lymphoma cell line in mouse species CBA/CA after intraperitoneal administration (inoculum cells-2x10E5,ip) at the dose of 160 mg/kg on 5th day; assay type: functional
[19] = test system: TLX-5; test: In vivo antitumor activity against the TLX5 lymphoma cell line in mouse species CBA/CA after intraperitoneal administration (inoculum cells-2x10E5,ip) at the dose of 80 mg/kg; assay type: functional; how it was run: as §1
[20] = test system: TLX-5; test: In vivo antitumor activity against the TLX5 lymphoma cell line in mouse species CBA/CA after intraperitoneal administration (inoculum cells-2x10E5,ip) at the dose of 80 mg/kg on 5th day; assay type: functional
[21] = test system: TLX-5; test: In vivo antitumor activity against the TLX5 lymphoma cell line in mouse species CBA/CA after intraperitoneal administration (inoculum cells-2x10E5,ip) at the dose of 320 mg/kg on 5th day; assay type: functional
[22] = test system: TLX-5; test: as §2; assay type: functional; how it was run: as §1; remark: listed apart in the source
[23] = test system: L1210; test: In vivo antitumor activity against the L1210 leukemia cell line in mouse species B6D2F1 after peroral administration (inoculum cells-10E5,iv) at the dose of 200 mg/kg; assay type: functional; settings: route oral
[24] = test system: TLX-5; test: In vivo antitumor activity against the TLX5 lymphoma cell line in mouse species CBA/CA after intraperitoneal administration (inoculum cells-2x10E5,sc) at the dose of 320 mg/kg on 5th day; assay type: functional
[25] = test system: L1210; test: In vivo antitumor activity against the L1210 leukemia cell line in mouse species B6D2F1 after peroral administration (inoculum cells-10E5,iv) at the dose of 200 mg/kg on 7th day; assay type: functional; settings: route oral
How it was run: (§4)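 B6D2F1 mice were inoculated with 10^5 L1210 leukemia cells, ip or iv as the line states. Compound was given orally as a suspension in 1% (carboxymethyl)cellulose in water, dosed on day 1 or 3, over 28–39 days. T/C% = mean death day of treated/mean death day of controls. Survivors to the end were counted in groups of 7–8.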

[26] = test system: L1210; test: In vivo antitumor activity against the L1210 leukemia cell line in mouse species B6D2F1 after peroral administration (inoculum cells-10E5,iv) at the dose of 100 mg/kg on 7th day; assay type: functional; settings: route oral; how it was run: as §4
[27] = test system: L1210; test: In vivo antitumor activity against the L1210 leukemia cell line in mouse species B6D2F1 after peroral administration (inoculum cells-10E5,iv) at the dose of 50 mg/kg on 7th day; assay type: functional; settings: route oral; how it was run: as §4
[28] = test system: L1210; test: In vivo antitumor activity against the L1210 leukemia cell line in mouse species B6D2F1 after peroral administration (inoculum cells-10E5,iv) at the dose of 50 mg/kg; assay type: functional; settings: route oral
[29] = test system: TLX-5; test: as §3; assay type: functional; remark: listed apart in the source
How it was run: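 CBA/CA mice were implanted sc with 2 × 10^5 TLX5 lymphoma cells. Compound was given ip on day 3 in 10% Me2SO in arachis oil, over 60 days, in groups of 5. T/C% = mean death day of treated/mean death day of controls. Survivors to day 60 were counted.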

[30] = test system: L1210; test: In vivo antitumor activity against the L1210 leukemia cell line in mouse species B6D2F1 after peroral administration (inoculum cells-10E5,iv) at the dose of 100 mg/kg; assay type: functional; settings: route oral

Work on `CCOC(=O)c1ncn2c(=O)n(CCCl)nnc12` yielded a T/C [1] of 98%, a Survivors [2] of 0 and a Survivors [3] of 0. It also gave a T/C [4] of 89%, a T/C [5] of 113% and a Survivors [6] of 0. For the same compound, the Survivors [7] was 0, the Survivors [8] was 0 and the T/C [9] was 137%. It also gave a T/C [10] of 113%, a Survivors [11] of 0 and a T/C [12] of 104%. For the same compound, the T/C [13] was 120%, the Survivors [14] was 0 and the Survivors [15] was 0. It also gave a T/C [16] of 91%.

In the case of `O=C(NNc1ccccc1)c1ncn2c(=O)n(CCCl)nnc12`, the T/C [17] is reported as 169%, the Survivors [18] is reported as 0 and the T/C [19] is reported as 107%. It also gave a Survivors [20] of 0 and a Survivors [21] of 0.

`CONC(=O)c1ncn2c(=O)n(CCCl)nnc12` gave a T/C [1] of 103%, a T/C [22] of 116% and a T/C [23] of 205%. The Survivors [24] was 0, the Survivors [25] was 0 and the Survivors [26] was 0. The Survivors [2] was 3, the Survivors [3] was 0 and the Survivors [27] was 0. It also gave a Survivors [7] of 0, a T/C [28] of 117% and a Survivors [29] of 0. For the same compound, the T/C [10] was >325%, the T/C [30] was 179% and the T/C [16] was 185%.
